Experimental data pooled from the literature.
Compare with care: the assays were run in different laboratories.
Target: Phosphatidylinositol 4,5-bisphosphate 3-kinase catalytic subunit gamma isoform (PIK3CG, Homo sapiens, UniProt P48736)

C1=C/COCc2cc(ccc2OCCN2CCCC2)Nc2nccc(n2)-c2cccc(c2)COC/1 — remaining binding (binding; 0.1 µM): 4.3%
COc1ccc2[nH]c3c4[nH]c5ccc(OC)cc5c4c4c(c3c2c1)C(=O)NC4=O — remaining binding (binding; 1 µM): 87%
COc1ccc2oc(-c3ccc4nc(N)oc4c3)c/c(=N\c3ccccc3NC(=O)CCN)c2c1 — remaining activity (enzyme activity, inhibitor; 1 µM): 98%
CO[C@@H]1[C@H](N(C)C(=O)c2ccccc2)C[C@H]2O[C@]1(C)n1c3ccccc3c3c4c(c5c6ccccc6n2c5c31)C(=O)NC4 — inhibition (enzyme activity, inhibitor; 1 µM): 34%
C#Cc1cnc(Nc2ccnc(CO)c2)nc1Nc1ccccc1S(C)(=O)=NC#N (stereo not shown) — remaining signal (cell-free assay; 1 µM): 15%
CC#CC(=O)N1CCC[C@H]1c1nc(-c2ccc(C(=O)Nc3ccccn3)cc2)c2c(N)nccn12 — inhibition (enzyme activity, inhibitor; 1 µM): 0%
CCCCC(=O)Nc1ccc(-c2ccc3ncn(CCC)c(=O)c3c2)cn1 — remaining binding (binding, competition with immobilised ligand; 0.5 µM): 100%
Cc1nc(NC(=O)N2CCC[C@H]2C(N)=O)sc1-c1ccnc(C(C)(C)C(F)(F)F)c1 — inhibition (enzyme activity, inhibitor, ADP detection; 10 µM): 73.3%
N#Cc1ccc(NC(=O)Nc2ccccc2)cc1 — remaining binding (cell-free assay, competition with immobilised ligand; 25 µM): 77%
C[C@H]1CC[C@H](n2c3cnccc3c3cnc(Nc4ccc5c(n4)CCN(C(=O)CO)C5)nc32)CC1 — remaining signal (cell-free assay; 1 µM): 47%
